Legend:
[1] = target: Histamine H2 receptor (Cavia porcellus) (UniProt P47747); test: Agonistic activity against histamine H2 receptor in guinea pig atrium(potency relative to histamine =1); assay type: functional, tissue-based; settings: Cardiac atrium
How it was run: (§1)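 Isolated guinea pig atrium, muscle under 400-mg tension, propranolol (0.5 μM) present. Agonist tested up to 781 μM (0.1% histamine) by cumulative dose-response curves. Potency relative to histamine taken from concentrations giving 50% of maximal response; selected compounds by 2 + 2 Latin square parallel-line assay against histamine.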

[2] = target: T1, Histamine H2 receptor (Cavia porcellus, UniProt P47747); test: Antagonistic activity against H2 receptor in guinea pig.; assay type: functional; settings: read-out: pA2 (converted)
[3] = target: Histamine H2 receptor (Cavia porcellus) (UniProt P47747); test: Percent maximum response against histamine H2 receptor in guinea pig atrium was evaluated; assay type: tissue-based; settings: Cardiac atrium
How it was run: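 Isolated guinea pig atrium under 400-mg tension with propranolol (0.5 μM). Complete cumulative dose-response curves to histamine and test agonist, up to 781 μM, used to find the maximum response obtainable, expressed relative to histamine.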

[4] = target: Histamine H2 receptor (Cavia porcellus) (UniProt P47747); test: Agonistic activity against histamine H2 receptor in guinea pig atrium (potency relative to histamine =1); assay type: functional, tissue-based; settings: Cardiac atrium; how it was run: as §1
[5] = target: Histamine H2 receptor (Cavia porcellus) (UniProt P47747); settings: Cardiac atrium
[6] = target: T1, Histamine H2 receptor; test: Antagonistic activity against H2 receptor in guinea pig was evaluated; assay type: functional; settings: read-out: pA2 (converted)
How it was run: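 Guinea pig atrium under 400-mg tension with propranolol (0.5 μM). Histamine concentrations giving half-maximal response measured with and without several antagonist concentrations (B). K_B = B/(x − 1), x being the concentration ratio; pA2 = −log K_B.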

T1 sequence (P47747 whole entry): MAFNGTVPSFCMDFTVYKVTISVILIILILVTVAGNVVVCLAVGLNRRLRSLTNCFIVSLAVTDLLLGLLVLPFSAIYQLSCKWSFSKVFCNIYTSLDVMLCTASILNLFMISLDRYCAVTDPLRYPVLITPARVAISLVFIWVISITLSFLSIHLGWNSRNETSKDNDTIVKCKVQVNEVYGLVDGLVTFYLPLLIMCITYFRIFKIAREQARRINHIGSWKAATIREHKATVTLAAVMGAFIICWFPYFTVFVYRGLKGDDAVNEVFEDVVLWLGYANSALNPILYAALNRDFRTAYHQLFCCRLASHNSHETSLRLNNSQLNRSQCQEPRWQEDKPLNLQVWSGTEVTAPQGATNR
Histamine H2 receptor (Cavia porcellus), sequence (P47747 whole entry): as above

SMILES: C/N=C(\N)NCCc1c[nH]cn1
- Potency [1]: 0.01
- Kb [2]: > 501 µM
- Max response [3]: 62%

SMILES: N=C(NCCCCc1c[nH]cn1)NCCCc1c[nH]cn1
- Potency [4]: 12.3
- Max response [3]: 85.5%

SMILES: Cc1[nH]cnc1CSCCNC(=N)NCCSCc1nc[nH]c1C
- Kb [2]: 0.214 µM

SMILES: Cc1nc[nH]c1CSCCNC(=S)NCCCc1cnc[nH]1
- Kb [2]: 1.2 µM

SMILES: CC1=NN(c2ccc([N+](=O)[O-])cc2)C(=O)C1[N+](=O)[O-].Cc1[nH]cnc1CSCC/N=C(\N)NCCCc1cn(C)cn1
- Potency [4]: 0.007
- Kb [2]: 1.58 µM
- Max response [3]: 11%

SMILES: CC1=NN(c2ccc([N+](=O)[O-])cc2)C(=O)C1[N+](=O)[O-].Cc1[nH]cnc1CSCC/N=C(\N)NCCc1c[nH]cn1
- Potency [4]: 1.93
- Max response [3]: 100%

SMILES: CSC(=N)NCCCc1c[nH]cn1
- Potency [4]: 0.1
- Kb [2]: 25.1 µM
- Max response [3]: 23%

SMILES: C/N=C(\N)NCCCc1nccs1
- Kb [2]: 63.1 µM

SMILES: C/N=C(\N)NCCSCc1c[nH]cn1
- Kb [2]: 41.7 µM

SMILES: C/[S+]=C(/NCCCc1c[nH]cn1)NCCSCc1[nH]cnc1C
- Potency [5]: 0.01
- Kb [6]: 17.8 µM

SMILES: Cc1[nH]cnc1CSCC/N=C(\NC#N)NCCCc1c[nH]cn1
- Kb [2]: 0.575 µM

SMILES: C/N=C(\N)NCCSCc1[nH]cnc1C
- Kb [2]: 16.2 µM

SMILES: Cc1nc[nH]c1CSCCNC(=O)NCCCc1cnc[nH]1
- Kb [2]: 6.31 µM

SMILES: C/N=C(\N)NCCCCc1c[nH]cn1
- Potency [4]: 0.074
- Kb [2]: 100 µM
- Max response [3]: 46%

SMILES: CSC(=N)NCCSCc1[nH]cnc1C
- Kb [2]: 6.92 µM

SMILES: Cc1[nH]cnc1CSCC/N=C(\N)SCCCc1c[nH]cn1
- Kb [2]: 3.31 µM

SMILES: N=C(NCCCc1c[nH]cn1)NCCSCc1nccs1
- Potency [4]: 24.4
- Max response [3]: 91%

SMILES: N=C(NCCCc1c[nH]cn1)NCCSCc1c[nH]cn1
- Potency [4]: 5.38
- Max response [3]: 95%

SMILES: C/N=C(\N)NCCCc1c[nH]cn1
- Potency [4]: 0.2
- Kb [2]: 12.6 µM
- Max response [3]: 62%

SMILES: Cc1[nH]cnc1CSCC/N=C(\N)NCCCCc1c[nH]cn1
- Potency [4]: 0.83
- Kb [2]: 1.15 µM
- Max response [3]: 20%

SMILES: Cc1[nH]cnc1CSCCNC(=N)NCCCc1c[nH]cn1
- Potency [4]: 48.1
- Max response [3]: 98.7%

SMILES: CC1=NN(c2ccc([N+](=O)[O-])cc2)C(=O)C1[N+](=O)[O-].N=C(NCCCc1c[nH]cn1)NCCCc1c[nH]cn1
- Potency [4]: 4.83
- Max response [3]: 100%

SMILES: N=C(NCCCc1c[nH]cn1)NCCCc1nccs1
- Potency [4]: 26.6
- Max response [3]: 87%

SMILES: CC1=NN(c2ccc([N+](=O)[O-])cc2)C(=O)C1[N+](=O)[O-].CN/C(=N\CCCc1c[nH]cn1)NCCSCc1[nH]cnc1C
- Potency [1]: 0.062
- Max response [3]: 91%

Source: ChEMBL document CHEMBL1122944, “The histamine H2 receptor agonist impromidine: synthesis and structure-activity considerations” (J Med Chem, 1985)
